Test results: article PMC9389373 (RSC Advances, 2022)

Key:
MDA-MB-231 cells [1] = experiment: DNA-aided cell cycle analysis by flow cytometry; type: cell-based; settings: 8i at 0.12 μM, 48 h; control 9.83%
MCF-10A = experiment: MTT cytotoxicity assay, normal breast cells MCF-10A; type: cell-based; settings: Homo sapiens
In short: (§1)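 Cells came from the National Cancer Institute, Cairo, and were grown in RPMI-1640 with L-glutamine, 10% FBS and 1% penicillin-streptomycin at 37 °C, 5% CO2. Plated in triplicate in 96-well plates (5 × 10^4 cells). Next day, exposed to test compound at 0.01, 0.1, 1, 10 and 100 μM (48 h stated for MDA-MB-231 and MCF-10A). MTT added for 3 h; absorbance read; viability relative to control; IC50 derived.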

MDA-MB-231 cells [2] = experiment: Annexin V/PI staining flow cytometry, apoptosis-necrosis assessment; type: cell-based; settings: 8i at 0.12 μM, 48 h
In short: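 MDA-MB-231 cells seeded overnight in 6-well plates (3–5 × 10^5 cells/well), then exposed to test compound for 48 h. Stained 30 min in the dark in Annexin binding buffer (25 mM CaCl2, 1.4 M NaCl, 0.1 M Hepes/NaOH, pH 7.4) with Annexin V-FITC (1:100) and PI (10 μg mL−1). Analysed by flow cytometry: Q1 necrosis, Q2 late apoptosis, Q4 early apoptosis.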

MCF-7 = experiment: MTT cytotoxicity assay, MCF-7; type: cell-based; settings: Homo sapiens, MCF7, read-out: IC50, μM MCF-7
In short: as §1

EGFR = EGFR (Homo sapiens, UniProt P00533); experiment: EGFR inhibition, ADP-Glo kinase assay; type: biochemical
MDA-MB-231 cells [3] = experiment: RT-PCR gene expression of apoptosis-related genes; type: cell-based; settings: 8i at 0.12 μM, 48 h, untreated control = 1
PARP-1 = PARP-1 (Homo sapiens, UniProt P09874); experiment: PARP-1 enzyme inhibition assay; type: biochemical
MDA-MB-231 = experiment: MTT cytotoxicity assay, MDA-MB-231; type: cell-based; settings: read-out: IC50, μM MDA-MB-231, average of three independent trials
In short: as §1

[4] = five concentrations, sigmoidal nonlinear regression

Chain of PARP-1 (P09874 whole entry): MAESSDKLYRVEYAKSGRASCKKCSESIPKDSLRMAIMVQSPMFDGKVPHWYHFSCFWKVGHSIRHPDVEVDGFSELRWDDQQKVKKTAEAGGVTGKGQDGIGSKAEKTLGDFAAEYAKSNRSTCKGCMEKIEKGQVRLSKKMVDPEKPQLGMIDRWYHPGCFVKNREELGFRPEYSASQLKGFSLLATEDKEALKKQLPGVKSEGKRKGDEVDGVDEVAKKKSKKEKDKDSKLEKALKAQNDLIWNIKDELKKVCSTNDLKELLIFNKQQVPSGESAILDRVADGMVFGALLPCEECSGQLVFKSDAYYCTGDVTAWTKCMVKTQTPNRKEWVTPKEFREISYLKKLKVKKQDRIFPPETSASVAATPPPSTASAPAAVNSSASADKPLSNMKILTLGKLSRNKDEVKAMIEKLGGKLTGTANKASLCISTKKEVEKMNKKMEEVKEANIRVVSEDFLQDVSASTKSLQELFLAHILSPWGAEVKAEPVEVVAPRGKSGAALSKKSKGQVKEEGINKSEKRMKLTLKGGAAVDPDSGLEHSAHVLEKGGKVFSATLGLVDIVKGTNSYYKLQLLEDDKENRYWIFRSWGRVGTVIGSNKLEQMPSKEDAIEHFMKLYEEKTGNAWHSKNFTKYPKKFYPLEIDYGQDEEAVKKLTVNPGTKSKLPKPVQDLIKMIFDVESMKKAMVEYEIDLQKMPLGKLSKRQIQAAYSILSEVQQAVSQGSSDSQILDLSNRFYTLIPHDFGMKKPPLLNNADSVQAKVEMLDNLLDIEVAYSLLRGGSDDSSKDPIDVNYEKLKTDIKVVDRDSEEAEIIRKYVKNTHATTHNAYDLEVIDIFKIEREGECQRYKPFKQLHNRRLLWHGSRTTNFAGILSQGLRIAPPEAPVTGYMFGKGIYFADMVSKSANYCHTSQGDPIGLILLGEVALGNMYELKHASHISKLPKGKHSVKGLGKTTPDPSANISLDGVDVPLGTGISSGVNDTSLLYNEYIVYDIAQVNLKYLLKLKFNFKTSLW
Chain of EGFR (P00533 25-1210): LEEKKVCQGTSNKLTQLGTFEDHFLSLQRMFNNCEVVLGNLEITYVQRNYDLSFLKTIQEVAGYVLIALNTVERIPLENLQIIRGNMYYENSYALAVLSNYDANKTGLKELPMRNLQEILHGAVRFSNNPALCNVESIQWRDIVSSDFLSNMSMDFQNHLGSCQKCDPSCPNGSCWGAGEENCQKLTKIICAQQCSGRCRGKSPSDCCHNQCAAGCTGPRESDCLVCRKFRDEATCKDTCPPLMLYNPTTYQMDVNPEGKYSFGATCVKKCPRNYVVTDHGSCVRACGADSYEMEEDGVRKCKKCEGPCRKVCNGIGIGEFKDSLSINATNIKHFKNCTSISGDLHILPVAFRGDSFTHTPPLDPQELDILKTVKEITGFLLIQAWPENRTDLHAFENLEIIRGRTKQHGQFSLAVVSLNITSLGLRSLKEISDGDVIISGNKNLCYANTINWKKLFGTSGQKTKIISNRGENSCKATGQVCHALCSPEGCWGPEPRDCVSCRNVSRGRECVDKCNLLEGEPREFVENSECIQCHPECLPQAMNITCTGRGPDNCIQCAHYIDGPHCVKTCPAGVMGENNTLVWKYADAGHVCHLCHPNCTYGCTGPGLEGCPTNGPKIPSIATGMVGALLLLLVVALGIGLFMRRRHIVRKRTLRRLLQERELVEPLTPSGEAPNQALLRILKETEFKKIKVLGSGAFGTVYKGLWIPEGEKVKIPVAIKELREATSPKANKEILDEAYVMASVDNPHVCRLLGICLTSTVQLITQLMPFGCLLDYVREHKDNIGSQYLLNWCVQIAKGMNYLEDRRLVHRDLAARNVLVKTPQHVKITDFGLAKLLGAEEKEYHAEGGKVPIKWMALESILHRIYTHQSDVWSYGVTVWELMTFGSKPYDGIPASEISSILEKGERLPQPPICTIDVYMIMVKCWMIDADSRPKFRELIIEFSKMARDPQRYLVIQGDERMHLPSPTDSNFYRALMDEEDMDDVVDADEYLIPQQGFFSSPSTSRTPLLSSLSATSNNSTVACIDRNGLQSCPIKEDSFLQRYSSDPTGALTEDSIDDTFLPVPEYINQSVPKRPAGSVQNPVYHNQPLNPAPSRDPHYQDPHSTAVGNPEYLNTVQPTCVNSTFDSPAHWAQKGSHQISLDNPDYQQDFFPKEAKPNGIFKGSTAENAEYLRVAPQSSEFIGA

For `Cc1nnc2n1N=C(c1ccccc1OCC(=O)NCCCNC(=O)COc1ccccc1C1=Nn3c(C)nnc3SC1)CS2` [8i, N,N′-(Propane-1,3-diyl)bis(2-(2-(3-methyl-7H-[1,2,4]triazolo[3,4-b][1,3,4]thiadiazin-6-yl)phenoxy)acetamide)], the “cell population at G2/M” value (MDA-MB-231 cells [1]) was 24.04%, the IC50 (MCF-10A; 48 h, read-out: IC50 MCF-10A) was 52.4 µM and the inhibition at 100 µM (MCF-10A; read-out: cell inhibition) was ~90%. For the same molecule, the “necrosis, fold compared to control” value (MDA-MB-231 cells [2]) was 3.14 fold, the “total apoptosis, fold compared to control” value (MDA-MB-231 cells [2]) was 38 fold and the “late apoptosis (Q2)” value (MDA-MB-231 cells [2]; control 0.18%) was 19.51%. For the same molecule, the “early apoptosis (Q4)” value (MDA-MB-231 cells [2]; control 0.63%) was 11.23%, the “total apoptotic cell death” value (MDA-MB-231 cells [2]; control 0.81%) was 30.74% and the “necrosis (Q1)” value (MDA-MB-231 cells [2]; control 1.3%) was 4.08%. The IC50 (MCF-7) was 1.31 µM, the IC50 (EGFR) was 0.0647 µM and the “Bcl-2 gene level, fold change” value (MDA-MB-231 cells [3]; decrease) was 0.35 fold. For the same molecule, the “Bax gene level, fold change” value (MDA-MB-231 cells [3]; increase) was 4.46 fold, the “P53 gene level, fold change” value (MDA-MB-231 cells [3]; increase) was 4.8 fold and the “caspase-3 gene level, fold change” value (MDA-MB-231 cells [3]; increase) was 3.9 fold. For the same molecule, the “caspase-8 gene level, fold change” value (MDA-MB-231 cells [3]; increase) was 6.36 fold and the “caspase-9 gene level, fold change” value (MDA-MB-231 cells [3]; increase) was 2.9 fold.

Molecule `O=C(COc1ccc(C2=Nn3c(nnc3-c3ccccc3)SC2)cc1)NCCCCNC(=O)COc1ccc(C2=Nn3c(nnc3-c3ccccc3)SC2)cc1` [8j, N,N′-(Butane-1,4-diyl)bis(2-(4-(3-phenyl-7H-[1,2,4]triazolo[3,4-b][1,3,4]thiadiazin-6-yl)phenoxy)acetamide)] has an IC50 (MCF-7) of 14.9 µM.

`Cc1nnc2n1N=C(c1ccccc1OCC(=O)NCCNC(=O)COc1ccccc1C1=Nn3c(C)nnc3SC1)CS2` [8d, N,N′-(Ethane-1,2-diyl)bis(2-(2-(3-methyl-7H-[1,2,4]triazolo[3,4-b][1,3,4]thiadiazin-6-yl)phenoxy)acetamide)] was tested, and the IC50 (PARP-1) was 0.0199 µM, the “IC50, nM PARP-1” value (PARP-1; [4]) was “poor inhibitory activities” and the IC50 (MCF-7) was 2.14 µM. For the same molecule, the IC50 (EGFR) was 0.124 µM, the “IC50, nM EGFR” value (EGFR; [4]) was “poor inhibitory activities” and the IC50 (MDA-MB-231) was 0.421 µM.

`O=C(COc1ccccc1C1=Nn2c(nnc2-c2ccccc2)SC1)NCCCNC(=O)COc1ccccc1C1=Nn2c(nnc2-c2ccccc2)SC1` [8g, N,N′-(Propane-1,3-diyl)bis(2-(2-(3-phenyl-7H-[1,2,4]triazolo[3,4-b][1,3,4]thiadiazin-6-yl)phenoxy)acetamide)] was tested, and the IC50 (MCF-7) was 11.2 µM.

`Cc1nnc2n1N=C(c1ccc(OCC(=O)NCCCNC(=O)COc3ccc(C4=Nn5c(C)nnc5SC4)cc3)cc1)CS2` [8f, N,N′-(Propane-1,3-diyl)bis(2-(4-(3-methyl-7H-[1,2,4]triazolo[3,4-b][1,3,4]thiadiazin-6-yl)phenoxy)acetamide)] was tested, and the IC50 (MCF-7) was 7.12 µM.

For `O=C(COc1ccc(-c2cnc3ccccc3n2)cc1)NCCCNC(=O)COc1ccc(-c2cnc3ccccc3n2)cc1` [10d, N,N′-(Propane-1,3-diyl)bis(2-(4-(quinoxalin-2-yl)phenoxy)acetamide)], the IC50 (MCF-7) was 23.2 µM and the IC50 (MDA-MB-231) was ≥ 50 µM.

`Cc1cc2ncc(-c3ccc(OCC(=O)NCCNC(=O)COc4ccc(-c5cnc6cc(C)c(C)cc6n5)cc4)cc3)nc2cc1C` [10b, N,N′-(Ethane-1,2-diyl)bis(2-(4-(6,7-dimethylquinoxalin-2-yl)phenoxy)acetamide)] was tested, and the IC50 (MCF-7) was ≥ 50 µM.

`O=C(COc1ccccc1C1=Nn2c(nnc2-c2ccccc2)SC1)NCCCCNC(=O)COc1ccccc1C1=Nn2c(nnc2-c2ccccc2)SC1` [8k, N,N′-(Butane-1,4-diyl)bis(2-(2-(3-phenyl-7H-[1,2,4]triazolo[3,4-b][1,3,4]thiadiazin-6-yl)phenoxy)acetamide)] was tested, and the IC50 (MCF-7) was 13.1 µM.

With `O=C(COc1ccc(C2=Nn3c(nnc3-c3ccccc3)SC2)cc1)NCCNC(=O)COc1ccc(C2=Nn3c(nnc3-c3ccccc3)SC2)cc1` [8a, N,N′-(Ethane-1,2-diyl)bis(2-(4-(3-phenyl-7H-[1,2,4]triazolo[3,4-b][1,3,4]thiadiazin-6-yl)phenoxy)acetamide)] the IC50 (MCF-7) was ≥ 50 µM.

For `O=C(COc1ccccc1C1=Nn2cnnc2SC1)NCCCCNC(=O)COc1ccccc1C1=Nn2cnnc2SC1` [8l, N,N′-(Butane-1,4-diyl)bis(2-(2-(7H-[1,2,4]triazolo[3,4-b][1,3,4]thiadiazin-6-yl)phenoxy)-acetamide)], the IC50 (PARP-1) was 0.00687 µM, the IC50 (MCF-7) was 5.31 µM and the IC50 (EGFR) was 0.0789 µM.

With `O=C(COc1ccc(-c2cnc3ccccc3n2)cc1)NCCNC(=O)COc1ccc(-c2cnc3ccccc3n2)cc1` [10a, N,N′-(Ethane-1,2-diyl)bis(2-(4-(quinoxalin-2-yl)phenoxy)acetamide)] the IC50 (MCF-7) was 32 µM and the IC50 (MDA-MB-231) was ≥ 50 µM.

Molecule `Cc1cc2ncc(-c3ccccc3OCC(=O)NCCCCNC(=O)COc3ccccc3-c3cnc4cc(C)c(C)cc4n3)nc2cc1C` [10e, N,N′-(Butane-1,4-diyl)bis(2-(2-(6,7-dimethylquinoxalin-2-yl)phenoxy)acetamide)] has an IC50 (MCF-7) of 31.2 µM.

For `O=C(COc1ccccc1C1=Nn2c(Cc3ccccc3)nnc2SC1)NCCCNC(=O)COc1ccccc1C1=Nn2c(Cc3ccccc3)nnc2SC1` [8h, N,N′-(Propane-1,3-diyl)bis(2-(2-(3-benzyl-7H-[1,2,4]triazolo[3,4-b][1,3,4]thiadiazin-6-yl)phenoxy)acetamide)], the IC50 (MCF-7) was 21.1 µM and the IC50 (MDA-MB-231) was ≥ 50 µM.

Molecule `O=C(COc1ccccc1C1=Nn2c(nnc2-c2ccccc2)SC1)NCCNC(=O)COc1ccccc1C1=Nn2c(nnc2-c2ccccc2)SC1` [8c, N,N′-(Ethane-1,2-diyl)bis(2-(2-(3-phenyl-7H-[1,2,4]triazolo[3,4-b][1,3,4]thiadiazin-6-yl)phenoxy)acetamide)] has an IC50 (MCF-7) of 16.1 µM.

With `O=C(COc1ccc(C2=Nn3c(Cc4ccccc4)nnc3SC2)cc1)NCCNC(=O)COc1ccc(C2=Nn3c(Cc4ccccc4)nnc3SC2)cc1` [8b, N,N′-(Ethane-1,2-diyl)bis(2-(4-(3-benzyl-7H-[1,2,4]triazolo[3,4-b][1,3,4]thiadiazin-6-yl)phenoxy)acetamide)] the IC50 (MCF-7) was 26.1 µM.

Work on `C#Cc1cccc(Nc2ncnc3cc(OCCOC)c(OCCOC)cc23)c1` [Erlotinib, reference compound] yielded an IC50 (MCF-7) of 0.32 µM.

Molecule `O=C(COc1ccc(C2=Nn3c(nnc3-c3ccccc3)SC2)cc1)NCCCNC(=O)COc1ccc(C2=Nn3c(nnc3-c3ccccc3)SC2)cc1` [8e, N,N′-(Propane-1,3-diyl)bis(2-(4-(3-phenyl-7H-[1,2,4]triazolo[3,4-b][1,3,4]thiadiazin-6-yl)phenoxy)acetamide)] has an IC50 (MCF-7) of 12.7 µM.

`O=C(COc1ccccc1-c1cnc2ccccc2n1)NCCNC(=O)COc1ccccc1-c1cnc2ccccc2n1` [10c, N,N′-(Ethane-1,2-diyl)bis(2-(2-(quinoxalin-2-yl)phenoxy)acetamide)] gave an IC50 (MCF-7) of 7.61 µM.
